# Assay results from ChEMBL document CHEMBL4359898, “Pyrazolo-benzothiazole hybrids: Synthesis, anticancer properties and evaluation of antiangiogenic activity using in vitro VEGFR-2 kinase and in vivo transgenic zebrafish model” (Eur J Med Chem, 2019).
# Activity calls are given as the source filed them. No cut-off for these calls is given here.
# Tests used:
# [1] = test system: U-87 MG; experiment: Cytotoxicity against human U87MG cells assessed as reduction in cell viability incubated for 72 hrs by MTT assay
# [2] = test system: PC-3; experiment: Cytotoxicity against human PC3 cells assessed as reduction in cell viability incubated for 72 hrs by MTT assay; settings: PC-3, 72 h
# [3] = test system: HT-29; experiment: Cytotoxicity against human HT-29 cells assessed as reduction in cell viability incubated for 72 hrs by MTT assay; settings: HT-29, 72 h
# [4] = test system: HEK-293T; experiment: Cytotoxicity against HEK293T cells assessed as reduction in cell viability incubated for 72 hrs by MTT assay; settings: Homo sapiens
# [5] = test system: A549; experiment: Cytotoxicity against human A549 cells assessed as reduction in cell viability incubated for 72 hrs by MTT assay; settings: A549, 72 h
# [6] = test system: Danio rerio; experiment: Antiangiogenic activity in transgenic fli1a:EGFP-tagged zebrafish embryo assessed as reduction in intersegmental vessel sprouting at 1 uM administered from 24 hrs post fertilization and measured after 72 hrs by fluorescence microscopy relative to control; assay type: functional; design: scale not given: the % may be the effect or the level left
# Method in brief: (§1)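 Embryos staged after natural spawning and kept in E3 medium at 28.5 °C. At 1 dpf, 10 embryos per well were placed in E3 containing compound at […] and incubated 72 h at 28.5 °C. Untreated and 1% DMSO vehicle controls were included. Larvae were anaesthetised with 0.01% tricaine and mounted in 1% low-melt agarose. ISVs were imaged in the green channel, and % defective ISVs was counted manually.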
# [7] = test system: PC-3; experiment: Induction of apoptosis in human PC3 cells at incubated for 48 hrs by […] staining based fluorescence microscopy; assay type: functional, cell-based
# Method in brief: (§2)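 PC-3 cells on coverslips (1 × 10^6 per well) were incubated 48 h with […]. Cells were PBS-washed, 4% paraformaldehyde was added, and they were stained 20 min with […]. After three PBS washes, nuclei were examined by fluorescence microscopy for chromatin condensation and fragmentation.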
# [8] = test system: PC-3; experiment: Cell cycle arrest in human PC3 cells assessed as reduction in G2/M phase population at 1 uM incubated for 48 hrs by propidium iodide staining based flow cytometry; assay type: functional
# [9] = test system: PC-3; settings: Homo sapiens, 1 to 5 uM
# [10] = test system: PC-3; experiment: Cell cycle arrest in human PC3 cells assessed as accumulation in G0/G1 phase at 1 uM incubated for 48 hrs by propidium iodide based flow cytometry (reference value: 51.3 %); assay type: functional
# [11] = test system: PC-3; experiment: Induction of apoptosis in human PC3 cells assessed as early apoptotic cells at 1 uM incubated for 48 hrs by annexin V FITC and propidium iodide staining based flow cytometry (reference value: 2.8 %); assay type: functional
# Method in brief: (§3)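 PC-3 cells at 1 × 10^6 per well were treated 48 h at […]. Cells were trypsinised, washed in PBS and resuspended in annexin binding buffer. Annexin V-FITC and PI were added for 15 min at room temperature. 10000 cells were analysed by flow cytometry and sorted into quadrants as live, early apoptotic, late apoptotic or necrotic.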
# [12] = test system: PC-3; experiment: Induction of apoptosis in human PC3 cells assessed as necrotic cells at 5 uM incubated for 48 hrs by annexin V FITC and propidium iodide staining based flow cytometry (reference value: 1 %); assay type: functional; method in brief: as §3
# [13] = test system: U-87 MG; settings: Homo sapiens; U-87MG ATCC
# [14] = test system: PC-3; experiment: Induction of apoptosis in human PC3 cells assessed as viable cells at 3 uM incubated for 48 hrs by annexin V FITC and propidium iodide staining based flow cytometry (reference value: 95 %); assay type: functional; settings: PC-3, 48 h, read-out: Activity; method in brief: as §3
# [15] = test system: PC-3; experiment: Induction of apoptosis in human PC3 cells assessed as late apoptotic cells at 5 uM incubated for 48 hrs by annexin V FITC and propidium iodide staining based flow cytometry (reference value: 1.2 %); assay type: functional; method in brief: as §3
# [16] = test system: PC-3; experiment: Induction of apoptosis in human PC3 cells assessed as late apoptotic cells at 3 uM incubated for 48 hrs by annexin V FITC and propidium iodide staining based flow cytometry (reference value: 1.2 %); assay type: functional; method in brief: as §3
# [17] = test system: PC-3; settings: Homo sapiens, 3 uM
# [18] = test system: PC-3; experiment: Induction of apoptosis in human PC3 cells assessed as necrotic cells at 1 uM incubated for 48 hrs by annexin V FITC and propidium iodide staining based flow cytometry (reference value: 1 %); assay type: functional; method in brief: as §3
# [19] = test system: PC-3; experiment: Cell cycle arrest in human PC3 cells assessed as accumulation in G0/G1 phase incubated for 48 hrs by propidium iodide based flow cytometry; assay type: functional
# [20] = test system: Danio rerio; experiment: Antiangiogenic activity in transgenic fli1a:EGFP-tagged zebrafish embryo assessed as reduction in intersegmental vessel sprouting at 0.5 uM administered from 24 hrs post fertilization and measured after 72 hrs by fluorescence microscopy relative to control; assay type: functional; design: scale not given: the % may be the effect or the level left; method in brief: as §1
# [21] = test system: PC-3; experiment: Cell cycle arrest in human PC3 cells assessed as reduction in S phase population at 1 uM incubated for 48 hrs by propidium iodide staining based flow cytometry; assay type: functional
# [22] = test system: PC-3; experiment: Induction of apoptosis in human PC3 cells assessed as nuclei fragmentation incubated for 48 hrs by […] staining based fluorescence microscopy; assay type: functional, cell-based; method in brief: as §2
# [23] = test system: PC-3; experiment: Induction of apoptosis in human PC3 cells assessed as viable cells at 5 uM incubated for 48 hrs by annexin V FITC and propidium iodide staining based flow cytometry (reference value: 95 %); assay type: functional; settings: PC-3, 48 h, read-out: Activity; method in brief: as §3
# [24] = test system: PC-3; experiment: Cell cycle arrest in human PC3 cells assessed as accumulation in G0/G1 phase at 3 uM incubated for 48 hrs by propidium iodide based flow cytometry (reference value: 51.3 %); assay type: functional
# [25] = test system: PC-3; experiment: Induction of apoptosis in human PC3 cells assessed as necrotic cells at 3 uM incubated for 48 hrs by annexin V FITC and propidium iodide staining based flow cytometry (reference value: 1 %); assay type: functional; method in brief: as §3
# [26] = test system: Danio rerio; experiment: Antiangiogenic activity in transgenic fli1a:EGFP-tagged zebrafish embryo assessed as reduction in intersegmental vessel sprouting administered from 24 hrs post fertilization and measured after 72 hrs by fluorescence microscopy; assay type: functional, organism-based; method in brief: as §1
# [27] = test system: PC-3; experiment: Induction of apoptosis in human PC3 cells assessed as viable cells at 1 uM incubated for 48 hrs by annexin V FITC and propidium iodide staining based flow cytometry (reference value: 95 %); assay type: functional; settings: PC-3, 48 h, read-out: Activity; method in brief: as §3
# [28] = test system: PC-3; experiment: Induction of apoptosis in human PC3 cells assessed as nuclei condensation incubated for 48 hrs by […] staining based fluorescence microscopy; assay type: functional, cell-based; method in brief: as §2
# [29] = test system: PC-3; experiment: Induction of apoptosis in human PC3 cells assessed as early apoptotic cells at 3 uM incubated for 48 hrs by annexin V FITC and propidium iodide staining based flow cytometry (reference value: 2.8 %); assay type: functional; method in brief: as §3
# [30] = test system: PC-3; experiment: Induction of apoptosis in human PC3 cells assessed as late apoptotic cells at 1 uM incubated for 48 hrs by annexin V FITC and propidium iodide staining based flow cytometry (reference value: 1.2 %); assay type: functional; method in brief: as §3
# [31] = test system: PC-3; experiment: Induction of apoptosis in human PC3 cells incubated for 48 hrs by annexin V FITC and propidium iodide staining based flow cytometry; assay type: functional, cell-based; method in brief: as §3
# [32] = test system: PC-3; experiment: Inhibition of cell migration in human PC3 cells at 5 uM incubated for 48 hrs by phase contrast microscopy based scratch wound healing assay relative to control; assay type: functional; settings: PC-3, 48 h
# Method in brief: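 Confluent PC-3 monolayers were scratched with a pipette tip to leave lanes about 1 mm wide, and debris was washed off with PBS. Cells were given complete medium alone or medium containing […]. Wounds were imaged by phase contrast at time zero and after 48 h.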
# [33] = test system: Danio rerio; experiment: Antiangiogenic activity in transgenic fli1a:EGFP-tagged zebrafish embryo assessed as reduction in intersegmental vessel sprouting at 0.1 uM administered from 24 hrs post fertilization and measured after 72 hrs by fluorescence microscopy relative to control; assay type: functional; design: scale not given: the % may be the effect or the level left; method in brief: as §1
# [34] = test system: PC-3; experiment: Cell cycle arrest in human PC3 cells assessed as accumulation in G0/G1 phase at 5 uM incubated for 48 hrs by propidium iodide based flow cytometry (reference value: 51.3 %); assay type: functional
# [35] = test system: PC-3; experiment: Induction of apoptosis in human PC3 cells assessed as early apoptotic cells at 5 uM incubated for 48 hrs by annexin V FITC and propidium iodide staining based flow cytometry (reference value: 2.8 %); assay type: functional; method in brief: as §3
# [36] = test system: PC-3; experiment: Induction of apoptosis in human PC3 cells assessed as mitochondrial membrane potential loss incubated for 48 hrs by JC1 staining based fluorescence microscopy; assay type: functional, cell-based
# Method in brief: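 PC-3 cells were plated at 5 × 10^5 cells/mL and incubated 48 h with […]. The medium was then replaced with fresh medium containing JC-1 for 20 min. After three PBS washes, red and green fluorescence was imaged, and depolarisation was read as a rise in the green/red ratio.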
smiles,measurement,setting,value
COc1ccc(-c2nn(-c3ccccc3)cc2C(=O)Nc2nc3ccc(C)cc3s2)cc1,IC50,[1],> 50 µM
same,IC50,[2],15.9 µM
same,IC50,[3],21.5 µM
same,IC50,[4],> 50 µM
same,IC50,[5],27.7 µM
O=C(Nc1nc2ccc(Cl)cc2s1)c1cn(-c2ccccc2)nc1-c1ccc(F)cc1,Activity,[6],54.5%
same,Activity,[7],Dose-dependent effect
same,Activity,[8],Active
same,inhibition,[9],Active
same,Activity,[10],65.5%
same,Activity,[11],10.4%
same,Activity,[12],2.8%
same,inhibition,[13],Active
same,viability at 3 µM,[14],77.2%
same,Activity,[15],9.6%
same,Activity,[16],6.9%
same,inhibition,[17],Active
same,Activity,[18],1.1%
same,Activity,[19],Dose-dependent effect
same,Activity,[20],47.3%
same,Activity,[21],Active
same,IC50,[1],6.77 µM
same,Activity,[22],Dose-dependent effect
same,IC50,[2],3.17 µM
same,viability at 5 µM,[23],70.9%
same,Activity,[24],74.8%
same,Activity,[25],2.1%
same,Activity,[26],Dose-dependent effect
same,viability at 1 µM,[27],84.8%
same,Activity,[28],Dose-dependent effect
same,Activity,[29],13.8%
same,Activity,[30],3.7%
same,Activity,[31],Dose-dependent effect
same,IC50,[3],3.32 µM
same,IC50,[4],45.7 µM
same,inhibition at 5 µM,[32],100%
same,IC50,[5],3.87 µM
same,Activity,[33],16%
same,Activity,[34],81.4%
same,Activity,[35],16.7%
same,Activity,[36],Dose-dependent effect
Cc1ccc2nc(NC(=O)c3cn(-c4ccccc4)nc3-c3ccc(F)cc3)sc2c1,IC50,[1],> 50 µM
same,IC50,[2],20.5 µM
same,IC50,[3],22.9 µM
same,IC50,[4],> 50 µM
same,IC50,[5],24.6 µM
Cc1ccc2nc(NC(=O)c3cn(-c4ccccc4)nc3-c3ccccc3)sc2c1,IC50,[1],23.2 µM
same,IC50,[2],15.7 µM
same,IC50,[3],> 50 µM
same,IC50,[4],> 50 µM
same,IC50,[5],26.5 µM
COc1ccc2nc(NC(=O)c3cn(-c4ccccc4)nc3-c3ccc(F)cc3)sc2c1,IC50,[1],> 50 µM
same,IC50,[2],12.8 µM
same,IC50,[3],33.2 µM
same,IC50,[4],> 50 µM
same,IC50,[5],> 50 µM
Cc1ccc2nc(NC(=O)c3cn(-c4ccccc4)nc3-c3ccc(Cl)cc3)sc2c1,IC50,[1],33.2 µM
same,IC50,[2],14.5 µM
same,IC50,[3],23.7 µM
same,IC50,[4],35.6 µM
same,IC50,[5],18.6 µM
COc1ccc2nc(NC(=O)c3cn(-c4ccccc4)nc3-c3ccc(Cl)cc3)sc2c1,IC50,[1],21.2 µM
same,IC50,[2],29.3 µM
same,IC50,[3],18.6 µM
same,IC50,[4],29.6 µM
same,IC50,[5],31.4 µM
COc1ccc2nc(NC(=O)c3cn(-c4ccccc4)nc3-c3ccccc3)sc2c1,IC50,[1],40.6 µM
same,IC50,[2],17.5 µM
same,IC50,[3],> 50 µM
same,IC50,[4],> 50 µM
same,IC50,[5],> 50 µM
COc1ccc(-c2nn(-c3ccccc3)cc2C(=O)Nc2nc3ccc(OC)cc3s2)cc1,IC50,[1],5.89 µM
same,IC50,[2],13.5 µM
same,IC50,[3],> 50 µM
same,IC50,[4],> 50 µM
same,IC50,[5],18.9 µM
O=C(Nc1nc2ccccc2s1)c1cn(-c2ccccc2)nc1-c1ccc(Cl)cc1,IC50,[1],11.5 µM
same,IC50,[2],7.75 µM
same,IC50,[3],13.7 µM
same,IC50,[4],39.6 µM
same,IC50,[5],10.3 µM
COc1ccc(-c2nn(-c3ccccc3)cc2C(=O)Nc2nc3ccccc3s2)cc1,IC50,[1],11.5 µM
same,IC50,[2],6.67 µM
same,IC50,[3],10.5 µM
same,IC50,[4],18.9 µM
same,IC50,[5],13.7 µM
